Bioassay records (PubChem)
Most compounds without a hit are left out; they make up all but 3.7% or so of the library.
KCNQ1 inh = inhibitors of human KCNQ1 channel, primary screen, cell-based, thallium flux, high-throughput; Potassium voltage-gated channel subfamily KQT member 1 (Homo sapiens), P51787; CHO-K1 KCNQ1, FluxOR thallium flux fluorescence; hits give high values; B-score at 10 µM; 310,000 compounds, 1.3% hits;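 active means compounds whose thallium flux B-score, printed positive for inhibition, exceeds three library SD while starting fluorescence stays within three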;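 further: channel opened by potassium depolarization with thallium stimulus after 20 min compound exposure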
Target sequence (P51787 whole entry, looked up): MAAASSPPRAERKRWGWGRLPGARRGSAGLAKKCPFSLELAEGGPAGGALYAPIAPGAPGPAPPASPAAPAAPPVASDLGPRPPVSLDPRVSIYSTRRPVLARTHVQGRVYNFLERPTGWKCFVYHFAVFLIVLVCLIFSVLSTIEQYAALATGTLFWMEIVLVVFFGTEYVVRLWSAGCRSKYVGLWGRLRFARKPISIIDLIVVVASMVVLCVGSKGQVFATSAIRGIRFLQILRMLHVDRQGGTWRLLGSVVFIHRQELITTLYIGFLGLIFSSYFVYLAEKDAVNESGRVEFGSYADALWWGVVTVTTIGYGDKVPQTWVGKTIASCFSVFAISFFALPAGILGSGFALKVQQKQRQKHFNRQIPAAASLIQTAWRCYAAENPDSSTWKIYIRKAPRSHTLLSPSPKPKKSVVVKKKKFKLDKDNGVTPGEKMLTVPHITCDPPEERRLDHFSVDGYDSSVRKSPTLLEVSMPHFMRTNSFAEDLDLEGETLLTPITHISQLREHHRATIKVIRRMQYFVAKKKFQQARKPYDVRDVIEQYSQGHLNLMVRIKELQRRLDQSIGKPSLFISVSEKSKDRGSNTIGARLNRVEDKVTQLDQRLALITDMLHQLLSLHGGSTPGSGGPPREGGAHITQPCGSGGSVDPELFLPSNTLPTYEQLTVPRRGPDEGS
KCNK3 inh = human KCNK3 channel inhibitors, primary screen, CHO cells, FluxOR thallium flux, B-score | 340,000 compounds, 0.84% hits | B-score at 10 µM | FluxOR fluorescence; hits give low values | Potassium channel subfamily K member 3 (Homo sapiens), O14649;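 active means B-score under library mean minus 4 SD, starting fluorescence ratio at most library mean plus 5 SD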;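 further: more negative B-score means stronger inhibition of thallium flux through KCNK3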
hERG rescue = hERG rescue from dofetilide block, primary screen, cell-based, CHO-hERG, FluxOR thallium flux, dofetilide IC70; dofetilide IC70 present; activation (rescue from dofetilide block), less the hit threshold, % at 10 µM; 310,000 compounds, 0.51% hits;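 active means activation above the mean of controls blocked by dofetilide plus 5 SD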;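 further: thallium influx through hERG after potassium depolarization seen as dye fluorescence rise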
Kir21 block = inhibitors of mouse Kir2.1 inward-rectifier potassium channel; Inward rectifier potassium channel 2 (Mus musculus), P35561; HEK293-Kir2.1, FluxOR thallium flux fluorescence; hits give low values; B-score at 10 µM; 310,000 compounds, 0.85% hits;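 active means fluorescence ratio B-score at or below minus 3 SD of library scores, with starting-brightness B-score within 2 SD, cut at about -4.2 in these data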;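 further: channel flux triggered by added potassium and thallium sulfate stimulus; B-score of peak minus minimum fluorescence over baseline after thallium stimulus; more negative B-score means stronger Kir2.1 block with less thallium influx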
KCNQ1 pot = potentiators or activators of KCNQ1 channel, primary screen, cell-based, thallium flux, high-throughput. CHO-K1 KCNQ1, thallium flux FluxOR fluorescence; hits give high values. B-score at 10 µM. 310,000 compounds, 0.35% hits. Potassium voltage-gated channel subfamily KQT member 1 (Homo sapiens), P51787;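 active means fluorescence ratio B-score, a plate-corrected score, at least three library SD, with initial intensity B-score within 5 SD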
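Medium – assay buffer, equal DMSO in all wells · Material – CHO-K1 cell line with stable KCNQ1 potassium channel expression · Signal – kinetic FluxOR thallium fluorescence, 10-s 1-Hz baseline, 110-s post-stimulus read · Compound – single concentration per compound, DMSO matched to controls · Schedule – 37 °C overnight plating, 90-min dark dye load, 20-min compound pretreatment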
KCNK9 inh = KCNK9 potassium channel inhibitors, primary screen, HEK293 cells, thallium flux; Potassium channel subfamily K member 9 (Homo sapiens), Q9NPC2; FluxOR thallium flux fluorescence; hits give low values; B-score at 10 µM; 310,000 compounds, 1.2% hits;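 active means ratio B-score over 3 SD below the library mean, with starting fluorescence within 5 SD of its mean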;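 further: negative B-score means less thallium flux so channel inhibition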
KCNK9 block conf = KCNK9 potassium channel inhibitors, confirmation, HEK293 cells, thallium flux, duplicate | shares compounds with KCNK9 inh | FluxOR thallium flux fluorescence | inhibition, % at 10 µM | 4,900 compounds, 43% hits | AID 492992, 2010;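 active means thallium signal inhibited by more than 5 SD of the compound-free buffer control wells, on both duplicate plates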;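 further: 0% = assay buffer control wells without compound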
Kir2-1 spec = mouse Kir2.1 channel inhibition, confirmation, selectivity assay for KCNK9 modulator project, cell-based, HEK293, thallium flux | Kir2.1 cells, FluxOR thallium flux fluorescence | inhibition, % at 10 µM | shares compounds with KCNK9 inh | 4,900 compounds, 4% hits | AID 492993, 2010;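 active means thallium signal drop more than 5 SD beyond the mean of the no-compound control wells, seen in both duplicate plates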;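 further: signal is fluorescence rise after thallium addition divided by baseline fluorescence; plate controls were assay buffer only for no effect and full block by chlorpromazine control for full effect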
HEK293 Tl ctr = thallium flux in non-induced HEK293 cells, confirmation, counter-screen for KCNK9 inhibitor project, cell-based, second counter screen, non-induced KCNK9-HEK293; shares compounds with KCNK9 inh; 4,900 compounds, 40% hits; inhibition, % at 10 µM; FluxOR thallium flux;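 active means thallium signal drop beyond 5 SD of the untreated control mean, on both duplicate plates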;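 further: plate controls were buffer only IC0 wells for no effect and SID17386958 at its maximal inhibitory level for full effect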
Starred values were filed as active, the others as inactive; i = inactive; · = not tested or not shown.

SMILES | KCNQ1 inh | KCNK3 inh | hERG rescue | Kir21 block | KCNQ1 pot | KCNK9 inh | KCNK9 block conf | Kir2-1 spec | HEK293 Tl ctr
NS(=O)(=O)c1cccc(NC(=O)CCN2C(=O)C3CCCCC3C2=O)c1 (stereo not drawn) | · | i | · | · | · | · | · | · | ·
CCOc1ccc(N2C(=O)c3cccnc3C2Nc2ccc(C)c(C)c2)cc1 (stereo not drawn) | i | i | -11 | -0.02 | i | i | i | i | i
CCN(C(=O)CSc1nnc(COc2cccc(C)c2)o1)c1nc(C)cs1 | i | i | -10 | 0.18 | i | i | · | · | ·
O=C(NCc1ccco1)c1ccc(N2CCCCC2)c([N+](=O)[O-])c1 | i | i | -7 | 0.01 | i | i | · | · | ·
Cc1ccc(CNC(=O)c2cc3c(-c4ccc(Cl)cc4)nn(C)c3s2)o1 | 11* | -12* | -3 | -1.2 | i | -12* | 56%* | i | 35%*
CCN(C(=O)CSc1nc2cc(C(F)(F)F)ccc2n1Cc1ccccc1)C1CCS(=O)(=O)C1 (stereo not drawn) | i | i | -7 | -0.93 | i | -10* | 61%* | i | 52%*
Cc1sc2ncn(-c3ccccc3)c(=O)c2c1C | i | i | -10 | 1 | i | i | · | · | ·
Cc1cc(Oc2nc3c(C)cccn3c(=O)c2/C=C(\C#N)S(=O)(=O)c2ccc(Cl)cc2)ccc1Cl | i | i | -8 | 0.29 | i | i | · | · | ·
O=C(/C=C/c1ccc(OC2CSC2)cc1)c1ccccc1 | i | i | -10 | -1.6 | i | -16* | 42%* | i | 28%*
COc1cccc(CN2CCN(C(=O)c3cc(-c4ccccn4)nc4ccc(Cl)cc34)CC2)c1 | i | i | -30 | -1.5 | i | i | i | i | i
COCCN(Cc1cc2cc(C)cc(C)c2nc1Cl)C(=O)Nc1ccccc1 | i | i | -5 | 0.04 | i | i | · | · | ·
Cc1cc(C2=NNC(=NC3CC3)SC2)c(C)n1-c1c(C)n(C)n(-c2ccccc2)c1=O | i | i | -12 | -0.8 | i | i | · | · | ·
CC1CCc2sc(C(=O)NN=C3CCC(c4ccccc4)CC3)cc2C1 (stereo not drawn) | i | i | -5 | 1.1 | i | i | · | · | ·
COc1ccccc1N1CCN(C(=O)CN(C)S(=O)(=O)c2cc(C)ccc2OC)CC1 | i | i | -10 | -0.68 | i | i | · | · | ·
CC1=C2C3OC(=O)C(C)C3CCC2(C)C=CC1=NO (stereo not drawn) | · | i | · | · | · | · | · | · | ·
COc1cc(Cl)ccc1OCc1cc(C(=O)N2C[C@]3(C)C[C@H]2CC(C)(C)C3)no1 | i | i | -11 | -1.6 | i | i | i | i | i
COc1ccc(-c2cc(C(=O)OCC(=O)N3CCOCC3)c3ccccc3n2)cc1 | · | i | · | · | · | · | · | · | ·
COc1ccc(C(=O)CSc2ccc(-c3ccccc3)nn2)cc1 | i | i | -8 | 0.68 | i | i | i | i | i
O=C(CNC(=O)c1ccco1)Nc1ccc(Cl)cc1 | i | i | -3 | 0.01 | i | i | · | · | ·
CCC(=O)N(C(=O)CC)N1CCN(c2ccncc2S(=O)(=O)N2CCCCC2)CC1 | i | i | -11 | -1.6 | i | -9.3* | 42%* | i | 42%*
Cc1cc(C)n(-c2nc3ccccc3nc2N2CCCCCC2)n1 | i | i | -7 | -2 | i | -9.9* | 33%* | i | 40%*
CCN1C(=O)C2(Nc3ccccc3-c3nc4ccccc4n32)c2cc(OC)ccc21 (stereo not drawn) | i | i | -13 | -1.2 | i | -15* | 58%* | i | 24%*
CCn1cc(CNC(=O)c2cc(COc3ccc(F)cc3Cl)on2)cn1 | i | i | -4 | 0.26 | i | i | · | · | ·
COc1ccc(CN(C)S(=O)(=O)c2nnc(NC(=O)c3ccccc3)s2)cc1OC | i | i | -6 | -0.39 | i | i | · | · | ·
COc1ccc(NC(=S)N(CCc2c(C)[nH]c3ccc(C)cc23)Cc2cccs2)cc1 | i | i | -16 | 2.2 | i | -9.6* | i | i | 29%*
SMILES | KCNQ1 inh | KCNK3 inh | hERG rescue | Kir21 block | KCNQ1 pot | KCNK9 inh | KCNK9 block conf | Kir2-1 spec | HEK293 Tl ctr
CCn1nc(C(=O)OCC(=O)c2ccc(F)cc2)c2ccccc2c1=O | i | i | -2 | 0.38 | i | i | · | · | ·
C[C@@H]1CCC(=O)N(CC[C@H](Oc2ccccc2)c2ccccc2)CC1 | i | i | -10 | -2.9 | i | -15* | 74%* | i | 36%*
O=c1c2cc(-c3ccccc3)sc2ncn1/N=C/c1ccco1 | i | i | -4 | -1.8 | i | i | i | i | i
COc1cc(NC(=O)Cn2cnc(S(=O)(=O)N3CCCC3)c2)cc(OC)c1OC | i | i | -4 | 0.1 | i | i | · | · | ·
Cc1ccc(-c2nn(-c3ccccc3)cc2/C=N/n2c(-c3ccncc3)n[nH]c2=S)cc1 | i | i | -3 | -1.3 | i | i | · | · | ·
O=C(Cc1c(F)cccc1Cl)OCN1C(=O)c2ccccc2C1=O | i | i | -3 | -0.04 | i | i | · | · | ·
CCOc1ccc(N=C(C)c2ccccc2O)cc1 | i | i | -1 | 0 | i | i | · | · | ·
CCN1C(=O)/C(=C\c2nc3ccccc3c(=O)n2CC)c2ccccc21 | i | i | -15 | 0.07 | i | i | i | i | i
